# Experiments:
# vWF [1] = conditions: cited from earlier work
# vWF [2] = assay: Formation of new thiols in vWF; assay type: biochemical, human
# vWF [3] = assay: vWF reductase activity: collagen binding activity / vWF antigen ratio in vitro; assay type: biochemical, human
# Procedure, shortened: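 Plasma from a TTP patient (plasmapheresis; centrifuged 2,000 g, 20 min, 4°C) was used at 10 μl with 90 μl Hepes-buffered saline containing 1 mM CaCl2. The buffer held purified human platelet TSP-1 (0.001–100 μg/ml; purified in 0.1 or 2 mM CaCl2 buffers, quantified by A280) or HMEC-1 conditioned medium. Incubation was 1 or 24 h at 37°C. Aliquots were diluted 10-fold and assayed for collagen binding and vWF antigen, giving a ratio. Triplicates, mean and SD.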
# vWF [4] = assay type: biochemical, human
# vWF [5] = assay: Binding of TSP-1 to vWF; design: species or system human
# Procedure, shortened: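 vWF (5 μg/ml in 0.1 M NaHCO3, pH 8.3) adsorbed to wells overnight at 4°C, then blocked with 2% BSA in HBS (90 min, 37°C). Control wells were BSA-blocked only, with 10 μg/ml TSP-1. TSP-1 (0–10 μg/ml) in Hepes/NaCl/1 mM CaCl2/1 mM MgCl2, pH 7.4, with 0, 5 or 20 mM NEM, 30 min RT with shaking. Wells washed with 1 M NaCl buffer. Detection: anti-TSP-1 mAb HB8432 (10 μg/ml), then peroxidase anti-mouse (1:1,000). Triplicates, mean and SD.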
# plasma vWF = assay: Reduction in average multimer size of plasma vWF in mice; assay type: in vivo; conditions: Balb c mice, 1 mg/kg i.p., 24 h, P < 0.05
# Procedure, shortened: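 Balb c mice aged 7–9 wk, n = 4 per group with 2 male and 2 female each, were given buffer vehicle or purified human platelet TSP-1 at 1 mg/kg as a 0.1 ml i.p. injection. After 24 h, EDTA plasma was collected by cardiac puncture. Plasma was assayed in triplicate for vWF collagen binding activity and vWF antigen, using anti-rat vWF polyclonal antibodies. Multimer size was expressed as the collagen binding/antigen ratio.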
# [6] = Plasma concentration of human TSP-1 in mice after injection; assay type: in vivo; conditions: Balb c mice, 1 mg/kg i.p., 24 h after injection, TSP-1 ELISA
# Procedure, shortened: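 Balb c mice (7–9 wk; 2 male, 2 female per group) received purified human platelet TSP-1 at 1 mg/kg as a 0.1 ml i.p. injection. EDTA blood was taken by cardiac puncture 24 h later. Human TSP-1 was measured by sandwich ELISA: HB8432 capture (5 μg/ml, pH 9.6, overnight at 4°C), BSA block, diluted plasma 30 min RT, biotin-HB8432 (5 μg/ml), then StreptABComplex/HRP (1:100). Standards were TSP-1-depleted plasma spiked with platelet TSP-1; the assay was linear over 1–100 ng/ml.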
# collagen = conditions: cited from earlier work
# [7] = cited from earlier work
# activated platelets = conditions: cited from earlier work
# platelet aggregation = conditions: high fluid shear; cited from earlier work
compound,measurement,setting,value
"O=C(O)CN(CCN(CC(=O)O)CC(=O)O)CC(=O)O [EDTA, reference compound]",effect of EDTA on vWF reductase activity in endothelial cell–conditioned medium,vWF [1],inhibited
same,effect of EDTA on TSP-1–facilitated formation of free thiols in vWF,vWF [2]; not shown,ablated TSP-1–facilitated formation of free thiols in vWF
same,effect of EDTA (chelation of Ca2+) on vWF reductase activity of TSP-1,vWF [3]; not shown,ablated the vWF reductase activity of TSP-1
thrombospondin-1 [TSP-1],average multimer size of plasma vWF,vWF [4]; TSP-1 added to TTP2 and TTP3 patient plasmas (not shown),reduced the average multimer size of the plasma vWF
same,very large vWF multimers,"vWF [4]; TTP1 patient plasma, 1 h, 37°C, 1% agarose gel",the very large multimers were lost
same,binding of TSP-1 to wells not coated with vWF,"vWF [5]; 10 μg/ml TSP-1, BSA-blocked wells",no binding
same,average multimer size of plasma vWF vs buffer vehicle,plasma vWF,significantly lower
same,concentration of human TSP-1 in mouse plasma,[6],~1000 ng/mL
same,dependence of MPB incorporation on TSP-1 concentration,"vWF [2]; TSP-1 0.01 to 100 μg/ml, 60 min, 37°C",the incorporation increased with increasing TSP-1 concentration
same,formation of new thiols in vWF (MPB incorporation),"vWF [2]; purified human vWF 2 μg/ml, 60 min, 37°C, TSP-1 0.01 to 100 μg/ml or HMEC-1–conditioned medium, MPB 100 μM",resulted in incorporation of MPB into vWF
same,dependence of TSP-1–mediated reduction in vWF multimer size,"vWF [3]; TTP1 plasma, TSP-1 0.001 to 100 μg/ml, 1 or 24 h, 37°C",concentration and time dependent
same,vWF reducing activity of three different preparations of platelet TSP-1,vWF [3]; not shown,had the same vWF reducing activity
same,optimal TSP-1 concentration for reduction of vWF in 1 h,"vWF [3]; purified TSP-1, ∼1 μg/ml plasma vWF, 1 h",~0.1 µg/mL
same,optimal TSP-1 concentration for reduction of vWF in 24 h,"vWF [3]; purified TSP-1, ∼1 μg/ml plasma vWF, 24 h",~0.01 µg/mL
multimeric vWF: multimeric von Willebrand factor,collagen binding affinity vs monomeric vWF fragments,collagen,~100 fold
large vWF multimers: large multimers of von Willebrand factor,ristocetin cofactor activity per unit antigen vs small multimers,[7],considerably higher
same,affinity for activated platelets vs monomeric fragments,activated platelets,~100 fold
same,affinity for activated platelets vs small multimers,activated platelets,up to 10 fold
"CCN1C(=O)C=CC1=O [NEM, N-ethylmaleimide, reference compound]",TSP-1/vWF complex formation vs NEM concentration,"vWF [5]; NEM 0, 5, 20 mM, 30 min, room temperature",Complex formation increased with increasing NEM concentration
unusually large vWF multimers: unusually large vWF multimers secreted by endothelial cells,induction of platelet aggregation vs largest plasma forms,platelet aggregation,more effective

# — PMC2193294 (The Journal of Experimental Medicine, 2001)
